Source: PubChem BioAssay
This is a sample that favours compounds with a hit; in the whole collection about 4% have one here.
FN deposit inh – fibronectin deposition inhibition | AH1F fibroblasts, Alexa488-fibronectin deposition fluorescence, overnight | inhibition, % at 12.6 µM | AID 743247 | hit rate 0.086% among 350,000;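 active = mean inhibition across replicates of 30% or more, regardless of how many single replicates reach that level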;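 also: positive control wells lacked labelled fibronectin entirely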
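material = AH1F fibroblast monolayer depositing Alexa488-labelled fibronectin into matrix | amount = 10000 AH1F cells/well | buffer or medium = DMEM plus 2% serum, read in PBS | incubation = 1 h cell adhesion before compound, then overnight fibronectin incubation | detection = fluorescence at 485 nm excitation, 525 nm emission | evaluation = percent inhibition as loss of matrix-bound fibronectin fluorescence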
Statin myotox sup – suppression of simvastatin myotoxicity; AID 602340; rescue of ATP level, % at 7.49 µM; C2C12 myotubes + simvastatin, ATP luminescence, 48 h; scaled: DMSO 0, geranylgeraniol control 100; hit rate 0.78% among 330,000;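 active = mean ATP rescue above about 67%, or every replicate alone reaching that limit, limit read from the data, passing the limit was not always enough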;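 also: myotubes were challenged with 10 µM simvastatin during compound exposure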
SIRT5 inh – inhibitors of human sirtuin-5 desuccinylase; Purified SirT5, succinyl-peptide AMC, trypsin-coupled fluorescence; inhibition, % at 15 µM; AID 652115; Q9NXA8; hit rate 1.1% among 330,000; in the data active = inhibition above about 15%
Ecoli rRNA inh – inhibitors of bacterial rRNA selective over humanized ribosomes; AID 720706; GFP signal change (wild-type ribosome), % (concentration not given with the values); E. coli WT GFP vs humanized-ribosome RFP mutants, fluorescence, 24 h; hits give low values; DMSO median 0, no signal -100; hit rate 1.6% among 350,000;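 active = significant combined selectivity score with lowered wild-type GFP, culture density cut under 30%, mutant RFP and density less affected; inactive = any of these conditions unmet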
E-sel inducer – induces E-selectin expression in human endothelial cells. P16581. HUVEC E-selectin immunofluorescence imaging; normalized: neutral wells 0, TNF-alpha wells 100. activation, % at 7.58 µM. hit rate 0.37% among 260,000. AID 686992;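 active = mean E-selectin-positive cell signal at least 10% of the positive control, reached in at least 60% of replicates, without over 20% cell loss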
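Assay system: HUVEC primary endothelial cells. Input: 3,000 HUVEC seeded per well. Doses: one compound dose added by pin transfer. Read-out basis: % PE-positive cells. Benchmarks: TNF-alpha high, DMSO low. Detection: immunofluorescence imaging. Buffer or medium: EGM-2, gelatin.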
FGF22 binding – FGF22 (human) thermal shift binding; recombinant FGF22 thermal shift, SYPRO orange fluorescence; percent of sucrose octasulfate shift, DMSO zero; activity (Tm shift, normalised), % at 9.99 µM; hit rate 1.5% among 340,000; AID 651658;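 active = mean Tm shift, scaled 0 neutral to 100 positive control, at about 1.3% or above, every replicate too, limit read from the data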
Target sequence (Q9HCT0 whole entry, looked up): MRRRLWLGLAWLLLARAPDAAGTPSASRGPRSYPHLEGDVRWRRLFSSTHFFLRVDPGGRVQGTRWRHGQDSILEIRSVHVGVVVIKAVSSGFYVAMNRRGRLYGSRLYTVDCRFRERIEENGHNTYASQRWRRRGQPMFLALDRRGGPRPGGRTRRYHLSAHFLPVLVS
* marks the source's active call; other numbers are inactive results; . = no result given; ! = not active in a repeat.

SMILES	FN deposit inh	Statin myotox sup	SIRT5 inh	Ecoli rRNA inh	E-sel inducer	FGF22 binding
Cc1ccc(NC(=S)Nc2cc(-c3ccccc3)[nH]n2)cc1Cl	5	-6	-1	-20*	12	0
C[C@@H]1CN([C@@H](C)CO)C(=O)c2cccc(NS(C)(=O)=O)c2O[C@H]1CN(C)Cc1ccc(Oc2ccccc2)cc1	16	-8	-3	1	18	0
O=Cc1cc(N=Nc2ccc(S(=O)(=O)O)cc2)ccc1O	-4	.	7	-20*	10	1
O=C1C=C(c2ccccc2)C[C@@H](c2ccc3c(c2)OCO3)C1	19	8	.	-16	0	0
CO[C@H]1CN(C)C(=O)c2ccc(NC(=O)NC(C)C)cc2OC[C@H](C)N(Cc2ccccn2)C[C@H]1C	2	9	-3	1	0	0
O=C1CN(S(=O)(=O)Cc2ccccc2)C[C@H]2[C@H](c3ccc(C#Cc4cccc(F)c4)cc3)[C@@H](CO)N12	.	.	-4	6	0	.
COC(=O)C[C@@H]1CC[C@H]2[C@H](COc3ccc(NS(=O)(=O)c4cccc(F)c4)cc3C(=O)N2C)O1	-8	-15	-1	-5	0	0
C[C@@H]1CN([C@@H](C)CO)C(=O)c2cc(NC(=O)Nc3ccc(F)cc3)ccc2O[C@@H](C)CCCCO[C@H]1CN(C)S(=O)(=O)c1ccccc1	.	.	3	6	0	1
CC(C)NC(=O)N(C)C[C@H]1Oc2ncc(C#CCC3CCCC3)cc2C(=O)N([C@H](C)CO)C[C@@H]1C	8	5	1	4	0	0
O=C(C[C@H]1CC[C@H](NC(=O)CN2CCOCC2)[C@H](CO)O1)NCc1cccc(F)c1	5	-4	1	4	0	0
COC(=O)[C@H](C)NC(=O)NC(C)CCc1ccccc1 (some centres undefined)	.	-11	0	21	.	0
C[C@@H]1CN([C@@H](C)CO)C(=O)c2cc(C#CC3CCCCC3)cnc2O[C@@H]1CN(C)C(=O)Nc1ccccc1	-31	0	16*	2	-2	0
C[C@@H](NC(=O)C[C@@H]1C[C@H]2c3cc(NC(=O)CC4CC4)ccc3O[C@H]2[C@@H](CO)O1)c1ccccc1	5	15	2	1	0	0
COc1ccc(S(=O)(=O)N(C)C[C@@H]2Oc3cc(C#CC4CCCC4)ccc3S(=O)(=O)N([C@H](C)CO)C[C@H]2C)cc1	0	-153	19*	5	-3	0
CC1=CC(C)(C)NC(=S)N1c1cccc2cc(S(=O)(=O)O)ccc12	8	.	20*	18	0	0
O=C(Nc1nc(=O)c2ccccc2s1)c1ccc(Cl)cc1	.	80*	.	.	.	.
Cc1ccc2[nH]c(=O)c(CN(CCCN(C)C)C(=S)NCCc3ccccc3)cc2c1	-3	.	0	-36*	4	0
Cc1ccc(C(=O)NC(=S)Nc2ccc(CN3CCCCC3)cc2)c(C)c1	-2	-17	0	-5	26*	0
CCCNC(=O)N(C)C[C@@H]1Oc2ncc(C#CC3CC3)cc2C(=O)N([C@H](C)CO)C[C@@H]1C	.	42	-7	2	0	0
COc1ccc(C2=NOC(C(=O)NCc3cccs3)C2)cc1 (centres undefined)	5	97*	.	.	.	.
C[C@H]1CN([C@@H](C)CO)C(=O)c2cc(NC(=O)Cc3ccccc3)ccc2O[C@@H]1CN(C)Cc1ccc(C(F)(F)F)cc1	.	-28	14	-5	-1	0
CC(=O)Nc1ccc2c(c1)C(=O)N(C)[C@H]1CC[C@H](CC(=O)NCc3ccc(Cl)cc3)O[C@H]1CO2	-10	-9	-2	-2	0	0
COCc1[nH][nH]c(=O)c1/C=N/N1CCOCC1	6	.	0	7	.	44*
O=C1N[C@@H](c2ccccc2)COCc2cn(nn2)CC[C@H]1Cc1ccc(-c2ccccc2)cc1	-10	.	.	-2	.	.
CCCCNC(=O)Cc1ccc(Br)cc1	-2	.	0	16	-3	44*
Cc1cc(C(=O)Nc2cccc3c2O[C@@H](CN(C)C(=O)Nc2ccc(F)cc2)[C@@H](C)CN([C@@H](C)CO)C3=O)n(C)n1	.	9	-1	0	-12	0
C[C@@H]1CN([C@@H](C)CO)C(=O)c2ccccc2-c2ccccc2CO[C@H]1CN(C)S(=O)(=O)c1ccc(C#N)cc1	-9	.	0	-1	0	0
C[C@H]1CN([C@@H](C)CO)C(=O)c2cc(NC(=O)Nc3ccccc3)ccc2O[C@H]1CN(C)S(=O)(=O)c1cn(C)cn1	.	.	0	3	0	0
